The source made the active and inactive calls.
How the values were obtained:
B16 [1] = test: Antitumor activity against mouse B16 cells allografted in BDF1 mouse assessed as disease cure at 12.5 mg/kg, ip on day 1 to 9 measured up to 80 days; type: functional, organism-based; design: dose 12.5 mg/kg
Procedure, shortened: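 BDF1 mice implanted ip with a homogenate from 0.05 g of tumor. Dosed ip on days 1–9, with deaths recorded for 80 days. "Cures" counted as survivors/total at 80 days.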

P388 [2] = test: Antitumor activity against mouse P388 cells allografted in mouse assessed as increase of median life span at 50 mg/kg, ip on day 1, 5 and 9 measured up to 60 days relative to control; type: functional; details: route intraperitoneal
Procedure, shortened: (§1)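 BDF1 or CDF1 mice inoculated ip with ascitic P388 leukemia cells. Dosing ip on days 1, 5 and 9. Deaths recorded for 60 days; % increase in median life span over controls. "Cures" are survivors/total at 60 days.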

B16 [3] = test: Antitumor activity against mouse B16 cells allografted in BDF1 mouse assessed as increase of median life span at 12.5 mg/kg, ip on day 1 to 9 measured up to 80 days relative to control; type: functional; details: route intraperitoneal
P388 [4] = test: Antitumor activity against mouse P388 cells allografted in mouse assessed as disease cure at 100 mg/kg, ip on day 1, 5 and 9 measured up to 60 days; type: functional, organism-based; design: dose 100 mg/kg
Procedure, shortened: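 BDF or CDF1 mice injected ip with ascitic leukemia cells, then dosed ip on days 1, 5 and 9. Deaths recorded for 60 days. Read-outs: percent increase in median life span over controls, and "cures" as survivors/total at 60 days.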

P388 [5] = test: Antitumor activity against mouse P388 cells allografted in mouse assessed as increase of median life span at 100 mg/kg, ip on day 1, 5 and 9 measured up to 60 days relative to control; type: functional; details: route intraperitoneal
B16 [6] = test: Antitumor activity against mouse B16 cells allografted in BDF1 mouse assessed as disease cure at 50 mg/kg, ip on day 1 to 9 measured up to 80 days; type: functional, organism-based; design: dose 50 mg/kg
Procedure, shortened: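 BDF1 mice implanted ip with homogenate from 0.05 g of B16 tumor, then dosed ip on days 1-9. Deaths recorded for 80 days; "cures" scored as survivors/total at 80 days.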

B16 [7] = test: Antitumor activity against mouse B16 cells allografted in BDF1 mouse assessed as increase of median life span at 50 mg/kg, ip on day 1 to 9 measured up to 80 days relative to control; type: functional; details: route intraperitoneal
Procedure, shortened: (§2)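 BDF1 mice implanted ip with a homogenate from 0.05 g of B16 tumor. Test agent given ip on days 1-9. Deaths recorded for 80 days. Result is % increase in median life span over untreated controls. "Cures" are survivors/total at 80 days.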

P388 [8] = test: Antitumor activity against mouse P388 cells allografted in mouse assessed as disease cure at 200 mg/kg, ip on day 1, 5 and 9 measured up to 60 days; type: functional, organism-based; design: dose 200 mg/kg
Procedure, shortened: (§3)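 BDF1 or CDF1 mice inoculated ip with ascitic P388 leukemia cells, dosed ip on days 1, 5 and 9. Deaths recorded for 60 days; "cures" taken as number of survivors/total at 60 days.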

P388 [9] = test: Antitumor activity against mouse P388 cells allografted in mouse assessed as increase of median life span at 200 mg/kg, ip on day 1, 5 and 9 measured up to 60 days relative to control; type: functional; details: route intraperitoneal; procedure, shortened: as §1
[10] = Therapeutic index, ratio of MTD for mouse P388 cells allografted ip dosed mouse to MED for mouse P388 cells allografted in ip dosed mouse administered as once each 4 days for 3 total injection; type: organism-based; details: in vivo, read-out: TI
Procedure, shortened: (§4)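 Therapeutic index is MTD/MED for ip dosing, either single or once every 4 days ×3. MTD is the 10% lethal dose in normal mice over 21 days. MED is the dose giving a 40% life-span increase in P388-bearing mice. Both come from log dose-response regression lines.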

[11] = Therapeutic index, ratio of MTD for mouse P388 cells allografted ip dosed mouse to MED for mouse P388 cells allografted in ip dosed mouse administered as single dose; type: organism-based; details: in vivo, read-out: TI; procedure, shortened: as §4
P388 [12] = test: Antitumor activity against mouse P388 cells allografted in ip dosed mouse assessed as dose providing 40% increase in life span administered as once each 4 days for 3 total injection; type: functional
Procedure, shortened: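 P388 tumor-bearing mice dosed ip, either once as a single dose or once every 4 days for three injections. It was read from regression lines of log dose-response data.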

[13] = Toxicity in […] assessed as maximum tolerated dose administered as once each 4 days for 3 total injection; type: organism-based, P388; details: mouse, in vivo, ip
P388 [14] = test: Antitumor activity against mouse P388 cells allografted in ip dosed mouse assessed as minimum effective dose administered as single dose; type: functional; details: read-out: MED
Procedure, shortened: (§5)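 Drug given ip to P388 tumor-bearing mice, either once as a single dose or once each 4 days for three injections. Minimum effective dose defined as the dose giving 40% increase in life span over control, read from regression lines of log dose-response data.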

[15] = Toxicity in […] assessed as maximum tolerated dose administered as single dose; type: organism-based, P388; details: mouse, in vivo, ip
P388 [16] = test: Antitumor activity against mouse P388 cells allografted in ip dosed mouse assessed as minimum effective dose administered as once each 4 days for 3 total injection; type: functional; details: 96 h, read-out: MED; procedure, shortened: as §5
P388 [17] = test: Antitumor activity against mouse P388 cells allografted in mouse assessed as increase of median life span at 25 mg/kg, ip on day 1, 5 and 9 measured up to 60 days relative to control; type: functional; details: route intraperitoneal; procedure, shortened: as §1
B16 [18] = test: Antitumor activity against mouse B16 cells allografted in BDF1 mouse assessed as increase of median life span at 6.2 mg/kg, ip on day 1 to 9 measured up to 80 days relative to control; type: functional; details: route intraperitoneal; procedure, shortened: as §2
P388 [19] = test: Antitumor activity against mouse P388 cells allografted in mouse assessed as disease cure at 25 mg/kg, ip on day 1, 5 and 9 measured up to 60 days; type: functional, organism-based; design: dose 25 mg/kg; procedure, shortened: as §3

Structure (SMILES)	Activity (B16 [6])	ILS at 50 mg/kg (B16 [7]) [%]	Activity (P388 [8])	ILS at 200 mg/kg (P388 [9]) [%]	other results
O=C1c2c(O)ccc(O)c2C(=O)c2c(NCCNCC(O)CO)ccc(NCCNCC(O)CO)c21 (stereo not given)	–	–	–	–	Activity (B16 [1]): inactive; ILS at 50 mg/kg (P388 [2]): > 422%; ILS at 12.5 mg/kg (B16 [3]): 79%
O=C1c2c(O)ccc(O)c2C(=O)c2c(NCCN3CCNCC3)ccc(NCCN3CCNCC3)c21	inactive	103	–	–	Activity (P388 [4]): inactive; ILS at 100 mg/kg (P388 [5]): 133%
O=C1c2c(O)ccc(O)c2C(=O)c2c(NCCN3CCOCC3)ccc(NCCN3CCOCC3)c21	–	–	inactive	0	–
CN(Cc1cnc2nc(N)nc(N)c2n1)c1ccc(C(=O)N[C@@H](CCC(=O)O)C(=O)O)cc1 [METHOTREXATE]	–	–	–	–	selectivity ratio at 96 h [10]: 11; selectivity ratio [11]: 4; Activity (P388 [12]): 102 mg/kg; MTD at 96 h [13]: 17.5 mg/kg; minimal effective dose (P388 [14]): 27.9 mg/kg; MTD [15]: 108 mg/kg; minimal effective dose (P388 [16]): 1.5 mg/kg
CN(C)CCNc1ccc(NCCN(C)C)c2c1C(=O)c1ccccc1C2=O	–	39	–	–	ILS at 100 mg/kg (P388 [5]): 68%
CN(C)CCCNc1ccc(NCCCN(C)C)c2c1C(=O)c1ccccc1C2=O	–	0	–	0	–
CCNc1ccc(NCC)c2c1C(=O)c1ccccc1C2=O	–	–	–	–	ILS at 100 mg/kg (P388 [5]): 0%
CCCNCCNc1ccc(NCCNCCC)c2c1C(=O)c1c(O)ccc(O)c1C2=O	inactive	0	–	–	ILS at 50 mg/kg (P388 [2]): 36%
Cc1ccc2c(c1)C(=O)c1c(NCCN(C)C)ccc(NCCN(C)C)c1C2=O	–	–	inactive	0	–
CNCCNCCNc1ccc(NCCNCCNC)c2c1C(=O)c1c(O)ccc(O)c1C2=O	inactive	122	–	–	ILS at 100 mg/kg (P388 [5]): 120%
CN(C)CCCCNc1ccc(NCCCCN(C)C)c2c1C(=O)c1c(O)ccc(O)c1C2=O	inactive	0	inactive	0	–
CNCCNc1ccc(NCCNC)c2c1C(=O)c1ccccc1C2=O	–	–	–	–	ILS at 25 mg/kg (P388 [17]): 144%; ILS at 6.2 mg/kg (B16 [18]): 114%
CC(C)N(CCNc1ccc(NCCN(C(C)C)C(C)C)c2c1C(=O)c1c(O)ccc(O)c1C2=O)C(C)C	inactive	0	inactive	0	–
CCCCN(CCCC)CCNc1ccc(NCCN(CCCC)CCCC)c2c1C(=O)c1c(O)ccc(O)c1C2=O	inactive	0	inactive	0	–
CN(C)CCNc1ccc(NCCN(C)C)c2c1C(=O)c1cc(Cl)c(Cl)cc1C2=O	–	–	inactive	0	–
O=C1c2ccccc2C(=O)c2c(NCCNCCO)ccc(NCCNCCO)c21 [AMETANTRONE]	–	–	–	–	ILS at 25 mg/kg (P388 [17]): 154%; Activity (P388 [19]): inactive; ILS at 6.2 mg/kg (B16 [18]): 129%
O=P1(N(CCCl)CCCl)NCCCO1 (stereo not given) [CYCLOPHOSPHAMIDE ANHYDROUS]	–	–	–	–	selectivity ratio at 96 h [10]: 8; selectivity ratio [11]: 13; Activity (P388 [12]): 142 mg/kg; MTD at 96 h [13]: 100 mg/kg; minimal effective dose (P388 [14]): 26.3 mg/kg; MTD [15]: 350 mg/kg; minimal effective dose (P388 [16]): 12 mg/kg
O=c1[nH]cc(F)c(=O)[nH]1 [FLUOROURACIL]	–	–	–	–	selectivity ratio at 96 h [10]: 4; selectivity ratio [11]: 3; Activity (P388 [12]): 70 mg/kg; MTD at 96 h [13]: 48 mg/kg; minimal effective dose (P388 [14]): 88 mg/kg; MTD [15]: 280 mg/kg; minimal effective dose (P388 [16]): 11.4 mg/kg
CC(=O)NCCNc1ccc(NCCNC(C)=O)c2c1C(=O)c1c(O)ccc(O)c1C2=O	inactive	0	–	0	–

Structure (SMILES)	Activity (B16 [6])	ILS at 50 mg/kg (B16 [7]) [%]	Activity (P388 [8])	ILS at 200 mg/kg (P388 [9]) [%]	other results
CN(CCNc1ccc(NCCN(C)c2ccccc2)c2c1C(=O)c1c(O)ccc(O)c1C2=O)c1ccccc1	inactive	0	inactive	0	–
COc1cccc2c1C(=O)c1c(O)c3c(c(O)c1C2=O)C[C@@](O)(C(C)=O)C[C@@H]3O[C@H]1C[C@H](N)[C@H](O)[C@H](C)O1 [DAUNORUBICIN]	–	–	–	–	selectivity ratio [11]: 10; minimal effective dose (P388 [14]): 0.52 mg/kg; MTD [15]: 5.2 mg/kg
CCN1CCCC1CNc1ccc(NCC2CCCN2CC)c2c1C(=O)c1c(O)ccc(O)c1C2=O (stereo not given)	inactive	30	inactive	45	–
CN(C)CCCCCNc1ccc(NCCCCCN(C)C)c2c1C(=O)c1c(O)ccc(O)c1C2=O	inactive	0	inactive	0	–
O=C1c2ccccc2C(=O)c2c(NCCO)ccc(NCCO)c21	–	–	–	–	ILS at 100 mg/kg (P388 [5]): 0%
O=C1c2c(O)ccc(O)c2C(=O)c2c(NCCNCCNCCO)ccc(NCCNCCNCCO)c21	inactive	35	–	–	ILS at 100 mg/kg (P388 [5]): 73%
O=C1c2ccccc2C(=O)c2c(NCCN3CCCCC3)ccc(NCCN3CCCCC3)c21	–	–	inactive	27	–
O=C1c2c(O)ccc(O)c2C(=O)c2c(NCCO)ccc(NCCO)c21	–	–	–	–	Activity (P388 [4]): inactive; ILS at 100 mg/kg (P388 [5]): 0%
NCCNc1ccc(NCCN)c2c1C(=O)c1ccccc1C2=O	–	100	inactive	145	ILS at 25 mg/kg (P388 [17]): 144%; Activity (P388 [19]): inactive; ILS at 12.5 mg/kg (B16 [3]): 82%
O=C1c2c(O)ccc(O)c2C(=O)c2c(NCCN3CC3)ccc(NCCN3CC3)c21	–	–	–	–	Activity (P388 [4]): inactive; ILS at 100 mg/kg (P388 [5]): 185%; Activity (B16 [1]): inactive; ILS at 12.5 mg/kg (B16 [3]): 58%
O=C1c2c(O)ccc(O)c2C(=O)c2c(NCCN3CCCC3)ccc(NCCN3CCCC3)c21	–	–	–	–	Activity (P388 [4]): inactive; ILS at 100 mg/kg (P388 [5]): 118%; Activity (B16 [1]): inactive; ILS at 12.5 mg/kg (B16 [3]): 58%
O=C1c2c(O)ccc(O)c2C(=O)c2c(NCCCN3CCOCC3)ccc(NCCCN3CCOCC3)c21	inactive	0	inactive	40	–
CN(C)CCNc1ccc(NCCN(C)C)c2c1C(=O)c1c(O)ccc(O)c1C2=O	–	–	–	–	ILS at 50 mg/kg (P388 [2]): 122%; ILS at 12.5 mg/kg (B16 [3]): 70%
CCN(CC)CCNc1ccc(NCCN(CC)CC)c2c1C(=O)c1c(O)ccc(O)c1C2=O	–	38	–	88	–
CN(C)CCCCCNc1ccc(NCCCCCN(C)C)c2c1C(=O)c1ccccc1C2=O	–	–	inactive	0	–
CCN(CC)CCNc1ccc(NCCN(CC)CC)c2c1C(=O)c1ccccc1C2=O	–	–	inactive	40	–
Nc1ccc(N)c2c1C(=O)c1ccccc1C2=O	–	–	–	–	Activity (P388 [4]): inactive; ILS at 100 mg/kg (P388 [5]): 0%
CCN(CC)CCCC(C)Nc1ccc(NC(C)CCCN(CC)CC)c2c1C(=O)c1c(O)ccc(O)c1C2=O (stereo not given)	inactive	0	–	–	Activity (P388 [4]): inactive; ILS at 100 mg/kg (P388 [5]): 30%

— ChEMBL document CHEMBL3244336, “Antitumor agents. 1. 1,4-Bis[(aminoalkyl)amino]-9,10-anthracenediones” (J Med Chem, 1979)
